Here are results for nine compounds from ChEMBL document CHEMBL4431317, “Allosteric Inhibition of SHP2: Identification of a Potent, Selective, and Orally Efficacious Phosphatase Inhibitor” (J Med Chem, 2016).

Data set [1] concerns the target T1, Tyrosine-protein phosphatase non-receptor type 11 (Homo sapiens, UniProt Q06124).
T1 sequence (Q06124 whole entry): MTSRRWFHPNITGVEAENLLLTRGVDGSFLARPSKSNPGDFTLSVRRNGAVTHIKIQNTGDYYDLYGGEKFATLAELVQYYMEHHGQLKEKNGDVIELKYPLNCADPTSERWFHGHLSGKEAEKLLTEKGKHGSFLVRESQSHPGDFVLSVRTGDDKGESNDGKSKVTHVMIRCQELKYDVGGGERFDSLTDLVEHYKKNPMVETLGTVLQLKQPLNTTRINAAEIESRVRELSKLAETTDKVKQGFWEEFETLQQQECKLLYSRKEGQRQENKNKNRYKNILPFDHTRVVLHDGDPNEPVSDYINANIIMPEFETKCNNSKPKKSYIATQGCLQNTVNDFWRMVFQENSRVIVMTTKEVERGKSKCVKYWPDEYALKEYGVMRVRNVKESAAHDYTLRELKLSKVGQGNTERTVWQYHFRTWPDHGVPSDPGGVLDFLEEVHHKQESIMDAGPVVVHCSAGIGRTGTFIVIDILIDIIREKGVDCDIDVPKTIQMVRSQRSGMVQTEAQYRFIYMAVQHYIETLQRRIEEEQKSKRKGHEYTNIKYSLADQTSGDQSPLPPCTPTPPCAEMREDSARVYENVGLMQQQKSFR
The experiment in a line: Inhibition of human 6his-tagged SHP2 (2 to 593 residues) expressed in Escherichia coli BL21 Star (DE3) cells preincubated with IRS1_pY1172(dPEG8)pY1222 for 30 to 60 mins followed by addition of DiFMUP measured after 30 mins by fluorescence analysis.

The target of data set [2] is T1, Tyrosine-protein phosphatase non-receptor type 11. Description: Inhibition of human SHP2 PTP domain (237 to 529 residues) by fluorescence analysis.
In data set [3] the target is T2, Tyrosine-protein phosphatase non-receptor type 11 (Homo sapiens) (UniProt Q06124).
T2 sequence (whole entry): T1 sequence (Q06124 whole entry)
Description: Inhibition of human 6his-tagged SHP2 (1 to 525 residues) expressed in Escherichia coli BL21 Star (DE3) cells assessed as change in melting temperature at 100 uM by SYPRO orange dye based differential scanning fluorometry. The procedure, abridged: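 Thermal shift with SHP2 1-525 construct at 100 µg/mL, 5× SYPRO Orange, 100 mM Bis-Tris pH 6.5, 100 mM NaCl, 0.25 mM TCEP, 5% DMSO; compound at 100 µM final. Ramp 25–75 °C in 0.5 °C steps, ex 465/em 580 nm. Tm as transition midpoint by semi-parametric fit; ΔTm against mean of 32 DMSO-only apo controls per plate.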
For orientation: Differential scanning fluorimetry follows unfolding on heating by fluorescence.

Data set [4] concerns KYSE-520 cell line. The experiment in a line: Antitumor activity against human KYSE520 cells xenografted in immunocompromised nude mouse assessed as tumor growth inhibition at 30 mg/kg administered qd through oral gavage relative to vehicle control. The class given is functional. In a few lines:
(§1)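 Female nude mice inoculated subcutaneously with 3 x 10^6 parental KYSE-520 cells in 50% phenol red-free matrigel in HBSS. Tumors calipered twice weekly in two dimensions. At roughly 200 mm3, mice randomized to vehicle, test compound (10, 30 or 100 mg/kg qd) or erlotinib (80 mg/kg qd), all by oral gavage. Growth compared with vehicle group.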
(In general: A xenograft is tissue or cells of one species grown in another, often human tumour cells in immunodeficient mice.)

A short description of data set [5]: Solubility of the compound at pH 6.8. The format is physicochemical. The following applies: buffer.
Data set [6] relates to KYSE-520 cell line. Description: Antitumor activity against human KYSE520 cells xenografted in immunocompromised nude mouse assessed as tumor growth at 100 mg/kg administered qd through oral gavage relative to vehicle control. The class given is functional. In a few lines:
as §1

In data set [7] the test system is Mus musculus. The experiment in a line: In vivo inhibition of ERK phosphorylation in human KYSE520 cells xenografted in immunocompromised nude mouse at 30 and 100 mg/kg administered qd through oral gavage. The class given is functional, organism-based. The following applies: in the assay text read “administered as a single dose through” for “administered qd through”. In a few lines:
(§2)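 Female nude mice bearing subcutaneous KYSE-520 xenografts (3 x 10^6 cells in 50% matrigel/HBSS) received a single oral gavage dose of vehicle or compound (30 or 100 mg/kg) once tumors reached roughly 500 mm3. Euthanized at set time points; plasma harvested for drug levels and xenograft fragments for p-ERK.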

The nature of data set [8]: Apparent permeability across apical to basolateral side in human Caco2 cells. The format is ADME, cell-based. The following applies: Caco-2.
Data set [9] is described as follows: Oral bioavailability in C57BL/6 mouse at 5 mg/kg by LC-MS/MS analysis. The format is ADME, organism-based. To be noted: in vivo. In a few lines: (§3)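 Male C57BL/6 mice dosed orally at 5 mg/kg. Whole blood taken by tail transection at 0.25, 0.5, 1, 2, 4 and 7 h into EDTA. Plasma stored at -20 °C, precipitated with acetonitrile containing internal standard. PK parameters from noncompartmental analysis; AUClast by linear trapezoidal rule. %F = (AUCinf,po/AUCinf,iv)×(Dose iv/Dose po), with IV reference at 1 mg/kg via tail vein. Results given as mean.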

Data set [10] relates to KYSE-520 cell line. The experiment in a line: Antitumor activity against human KYSE520 cells xenografted in immunocompromised nude mouse assessed as tumor growth inhibition at 10 mg/kg administered qd through oral gavage relative to vehicle control. The format is functional. The procedure, abridged:
as §1

A short description of data set [11]: AUC in C57BL/6 mouse at 5 mg/kg, po by LC-MS/MS analysis. The format is ADME, organism-based. To be noted: in vivo. The procedure, abridged:
as §3

Data set [12] is described as follows: Drug uptake in plasma of immunocompromised nude mouse xenografted with human KYSE520 cells administered qd via oral gavage. The following applies: in the assay text read “administered as a single dose via” for “administered qd via”. The format is ADME. The procedure, abridged:
as §2

Data set [13] concerns KYSE-520 cell line. Description: Antitumor activity against human KYSE520 cells xenografted in immunocompromised nude mouse assessed as tumor stasis at 80 mg/kg administered qd through oral gavage relative to vehicle control. The format is functional, organism-based. The procedure, abridged: as §1

Active and inactive are the calls of the source. The calls are words filed in the database; no cut-off is given here. Where only a bound is given, the exact number is not on record here.

A word on the IC50: it is the concentration needed to halve the response being measured. A low value points to higher potency. As for `CNc1nc(N2CCC(C)(N)CC2)cnc1-c1cccc(Cl)c1Cl`, the midpoint of inhibition in data set [1], the IC50, lay at 22 µM.

For `Nc1nc(N2CCC(N)CC2)ncc1-c1cccc(Cl)c1Cl`, the midpoint of inhibition in data set [1], the IC50, lay at 1.3 µM.

In data set [1], `CN(C)C1CCN(c2ncc(-c3cccc(Cl)c3Cl)c(N)n2)CC1` returned an IC50 of 6.5 µM.

Usually ΔTm stands for the change in melting temperature against a reference sample. As to `C[C@@H]1CN(c2ncc(-c3cccc(Cl)c3Cl)c(N)n2)C[C@H](C)N1`, the IC50 in data set [2] was more than 100 µM. In addition, the thermal shift (ΔTm) in data set [3] was in the range of 3 to 3.02 °C.

Take `C[C@@H]1CN(c2ncc(-c3ccc(Cl)c(Cl)c3)c(N)n2)C[C@H](C)N1`: in [1], the IC50 stood at 54 µM.

Regarding `Cc1cccc(-c2cnc(N3C[C@@H](C)N[C@@H](C)C3)nc2N)c1C`, the IC50 in data set [1] is more than 100 µM.

In turn, `C[C@@H]1CN(c2ncc(-c3cccc(Cl)c3)c(N)n2)C[C@H](C)N1` had an IC50 in [1] of 99 µM.

As usually defined, the TGI is the reduction of tumour growth relative to the control group. By solubility is commonly meant the dissolved amount per volume that the medium holds. High values mean a readily soluble substance, low ones a poorly soluble substance. One may read the T/C as the ratio of treated to control. For orientation: Papp A→B means how fast a substance crosses the layer from the apical side. As a reminder, the bioavailability is the share of a dose that reaches the circulation, judged against a reference dose that is usually intravenous. By AUC is commonly meant the area under the concentration-time curve, a measure of exposure. Low values mean low exposure, high ones high exposure. Take `CC1(N)CCN(c2cnc(-c3cccc(Cl)c3Cl)c(N)n2)CC1`: the TGI came to 61% in [4] and 19% in data set [10]. For the same compound, in data set [5], the solubility was more than 500 µM. The T/C in data set [6] came out at 3%. For the same compound, the inhibition entry in data set [7] is “Active”. For the same compound, the Papp A→B in data set [8] was determined as 13.2 ×10⁻⁶ cm/s. Moreover, the bioavailability in data set [9] is 46%. The compound also returned an AUC in data set [11] of 565 µM·h. The Drug uptake result in data set [12] was “Dose-dependent effect”.

With `C#Cc1cccc(Nc2ncnc3cc(OCCOC)c(OCCOC)cc23)c1`, in [13], the result was Active.
